Read-outs that look alike come from different tables or passages of the source.
Experiments:
[1] = format: in vivo, male Sprague-Dawley rats; details: for half-life: male, Sprague-Dawley, rat, inhaled or intranasal, 1.8 ug
Outline: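 Male Sprague-Dawley rats (237.6 ± 1.6 g; n=4/group) were exposed nose-only to test compound vapor. The vapor came from air at 4.0 L/min bubbled through the neat compound at 25.0°C, then diluted to 10.0 L/min. Exposure was 1 h, a 1 h break, then 1 h. Shams breathed filtered air. Rats were killed 0, 4 and 8 h post exposure, shams at 2 and 6 h. Lung, liver and serum were PLE-extracted and analysed by GC-MS SIM. Results were blank/surrogate-corrected and lipid-normalized. Analysis used t-tests (p<0.05) and Gauss-Newton non-linear regression.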

[2] = cited from earlier work; for half-life after inhalation exposure (tissues overall): administered as part of Aroclor mixture, same duration of inhalation exposure, Figure S2
[3] = two-component exponential decay; blood, liver and muscle; intravenous; cited from earlier work
[4] = first order model fit, lipid weight basis

Oc1ccc(-c2cccc(Cl)c2)cc1Cl [4-OH-CB11, 3,3′-dichlorobiphenyl-4-ol]
ratio of 4-OH-CB11 to CB11 in liver ([1]; 0 h post exposure): 0.7±0.0 | mean liver 4-OH-CB11 level relative to sentinel rats ([1]; 4 h group vs sentinel rats): 15 fold | mean liver 4-OH-CB11 level relative to sham rats ([1]; 4 h group vs sham-exposed, not statistically significant): 4 fold | ratio of 4-OH-CB11 to CB11 in liver ([1]; 4 h post exposure): 0.9±0.2 | ratio of 4-OH-CB11 to CB11 in liver ([1]; 8 h post exposure): 1.1±0.1 | detection of 4-OH-CB11 in liver ([1]; liver of all PCB-exposed animals): detected | detection of 4-OH-CB11 in lung ([1]; lung samples of exposed rats): not detected | detection of 4-OH-CB11 in serum ([1]; serum samples of exposed rats): not detected

Clc1ccccc1-c1ccccc1 [CB1, monochlorobiphenyl]
level remaining during the inhalation exposure ([2]; Aroclor 1242 vapor inhalation): barely detectable levels

Clc1ccccc1-c1ccccc1Cl [CB4]
level remaining during the inhalation exposure ([2]; Aroclor 1242 vapor inhalation): barely detectable levels

Clc1ccc(-c2ccccc2Cl)cc1 [CB8, 2,4′-Dichlorobiphenyl]
half-life after inhalation exposure (tissues overall) [2]: 5 to 8 h

Clc1cccc(-c2cccc(Cl)c2)c1 [CB11, 3,3′-dichlorobiphenyl]
C0 (initial concentration) of CB11 in liver [1, 4]: 73.6 ng/g l.w. | C0 (initial concentration) of CB11 in serum [1, 4]: 295 ng/g l.w. | C0 (initial concentration) of CB11 in lung ([1]; first order model fit, lipid weight basis, inhalation 106 μg/m^3 for 2 h): 932 ng/g l.w. | half-life ([1]; liver): 2.1 h | half-life ([1]; lung): 1.9 h | half-life ([1]; serum): 1.8 h

Clc1ccc(-c2ccc(Cl)cc2)cc1 [CB15, 4,4′-dichlorobiphenyl]
half-life after inhalation exposure (tissues overall) [2]: 5 to 8 h

Clc1ccc(-c2ccc(Cl)cc2Cl)cc1 [CB28]
time of peak concentration after exposure ([2]; Aroclor 1242 vapor inhalation, suggests redistribution phase): 1 h

Clc1ccc(Cl)c(-c2c(Cl)ccc(Cl)c2Cl)c1Cl [CB136, 2,2′,3,3′,6′6′-hexachlorobiphenyl]
t½ of initial fast distribution phase [3]: 1.7 to 10.6 h | t½ of subsequent slower elimination phase [3]: 55.2 to 406 h

Clc1cc(Cl)c(-c2cc(Cl)c(Cl)cc2Cl)cc1Cl [CB153]
t½ of initial fast distribution phase [3]: 1.7 to 10.6 h | t½ of subsequent slower elimination phase [3]: 55.2 to 406 h

Source: publication PMC3962796 (Environmental science & technology, 2013)
